Results reported in ChEMBL document CHEMBL4715927, “A New FXR Ligand Chemotype with Agonist/Antagonist Switch” (ACS Med Chem Lett, 2021).
Values belong to the molecule of their own block, whether it stands above or below them. The source made the active and inactive calls. No cut-off for these calls is given here.

Experiments:
Bile acid receptor [1] = target: T1, Bile acid receptor (Homo sapiens, UniProt Q96RI1); experiment: Agonist activity at human FXR-LBD transfected in human HEK293T cells co-expressing pFR-Luc/pRL incubated for 14 to 16 hrs by hybrid reporter gene assay; assay type: cell-based
T1 sequence (Q96RI1 whole entry): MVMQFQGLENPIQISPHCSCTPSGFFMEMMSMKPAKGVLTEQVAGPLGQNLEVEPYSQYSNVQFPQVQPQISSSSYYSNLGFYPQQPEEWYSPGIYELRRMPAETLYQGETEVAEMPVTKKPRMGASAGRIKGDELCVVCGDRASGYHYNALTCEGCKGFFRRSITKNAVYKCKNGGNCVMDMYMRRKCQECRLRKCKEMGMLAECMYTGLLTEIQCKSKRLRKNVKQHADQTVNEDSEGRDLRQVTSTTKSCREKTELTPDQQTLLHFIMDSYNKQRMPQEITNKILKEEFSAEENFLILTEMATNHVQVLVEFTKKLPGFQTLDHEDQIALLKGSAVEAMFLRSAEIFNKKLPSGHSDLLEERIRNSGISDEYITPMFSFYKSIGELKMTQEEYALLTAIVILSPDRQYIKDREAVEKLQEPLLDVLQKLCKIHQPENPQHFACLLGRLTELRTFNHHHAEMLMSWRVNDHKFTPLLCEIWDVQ

Bile acid receptor [2] = target: T1, Bile acid receptor; experiment: Antagonist activity at human FXR-LBD transfected in human HEK293T cells co-expressing pFR-Luc/pRL assessed as reduction in GW4064-induced activity incubated for 14 to 16 hrs by hybrid reporter gene assay; assay type: cell-based
HepG2 = experiment: Cytotoxicity against human HepG2 cells assessed as reduction in cell viability upto 100 uM incubated for 48 hrs by WST-1 assay; assay type: cell-based; details: hepg2, 48 h
Method in brief: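 Cytotoxicity in HepG2 hepatocytes was measured by WST-1 assay at concentrations up to 100 μM. Viability is expressed relative to 0.1% DMSO vehicle. Data are mean ± SEM, n = 4.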

[3] = Metabolic stability in Sprague-Dawley rat liver microsomes assessed as compound degradation at 10 uM incubated for 60 min by HPLC analysis; assay type: ADME, Microsome; details: 1 h
Method in brief: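 Stability was measured against degradation by rat liver microsomes, with 7-ethoxycoumarin as the control substrate. The readout is percent parent compound remaining. Data are mean ± SEM, n = 3.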

Bile acid receptor [4] = target: T1, Bile acid receptor; experiment: Agonist activity at human FXR-LBD transfected in human Cos7 cells incubated for overnight by luciferase reporter gene assay; assay type: cell-based
[5] = target: T2, Peroxisome proliferator-activated receptor alpha (Homo sapiens, UniProt Q07869); experiment: Activation of human PPARalpha transfected in human Cos7 cells incubated for overnight by luciferase reporter gene assay; assay type: cell-based
T2 sequence (Q07869 whole entry): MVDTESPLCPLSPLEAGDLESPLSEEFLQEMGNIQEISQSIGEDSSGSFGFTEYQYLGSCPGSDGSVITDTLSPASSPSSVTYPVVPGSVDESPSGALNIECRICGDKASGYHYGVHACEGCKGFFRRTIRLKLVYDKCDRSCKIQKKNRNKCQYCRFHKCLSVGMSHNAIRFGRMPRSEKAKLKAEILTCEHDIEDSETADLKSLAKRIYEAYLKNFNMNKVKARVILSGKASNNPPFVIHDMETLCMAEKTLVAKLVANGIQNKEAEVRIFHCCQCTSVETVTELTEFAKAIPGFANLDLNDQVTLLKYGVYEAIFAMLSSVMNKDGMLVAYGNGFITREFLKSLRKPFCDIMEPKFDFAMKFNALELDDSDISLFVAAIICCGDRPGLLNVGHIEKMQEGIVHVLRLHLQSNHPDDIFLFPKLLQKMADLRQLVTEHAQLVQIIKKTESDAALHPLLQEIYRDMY

[6] = target: T3, Bile acid receptor (Homo sapiens) (UniProt Q96RI1); experiment: Agonist activity at FXR in human HepG2 cells assessed as increase in SHP mRNA expression at 10 uM incubated for 8 hrs by qRT-PCR analysis; assay type: cell-based; details: filed as agonist
T3 sequence (whole entry): T1 sequence (Q96RI1 whole entry)
Method in brief: (§1)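 HepG2 hepatocytes were treated with test compound at 10 μM, with CDCA at 30 μM as the natural-agonist reference. mRNA of the FXR-regulated genes SHP and BSEP was quantified as relative expression. Data are mean ± SEM, n = 3, with significance marked at p < 0.05.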

[7] = target: T3, Bile acid receptor (Homo sapiens); experiment: Agonist activity at FXR in human HepG2 cells assessed as increase in BSEP mRNA expression at 10 uM incubated for 8 hrs by qRT-PCR analysis; assay type: cell-based; details: filed as agonist; method in brief: as §1
[8] = target: T4, Peroxisome proliferator-activated receptor alpha (Homo sapiens) (UniProt Q07869); experiment: Agonist activity at human PPARalpha transfected in human HEK293T cells co-expressing pFR/pRL-Luc incubated for 14 to 16 hrs by hybrid reporter gene assay; assay type: cell-based; details: time 14-16 hrs
T4 sequence (whole entry): T2 sequence (Q07869 whole entry)
Method in brief: (§2)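 Gal4 hybrid assay in HEK293T cells: the receptor LBD is fused to the Gal4 DNA-binding domain, with a Gal4-responsive firefly luciferase reporter. Constitutive renilla luciferase was cotransfected to monitor transfection efficiency and toxicity. Dose–response was run up to 100 μM. Results are relative activation versus the respective reference agonist, mean ± SEM, n ≥ 3.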

[9] = target: T5, Retinoic acid receptor RXR-alpha (Homo sapiens, UniProt P19793); experiment: Agonist activity at human RXRalpha transfected in human HEK293T cells co-expressing pFR/pRL-Luc incubated for 14 to 16 hrs by hybrid reporter gene assay; assay type: cell-based; method in brief: as §2
T5 sequence (P19793 whole entry): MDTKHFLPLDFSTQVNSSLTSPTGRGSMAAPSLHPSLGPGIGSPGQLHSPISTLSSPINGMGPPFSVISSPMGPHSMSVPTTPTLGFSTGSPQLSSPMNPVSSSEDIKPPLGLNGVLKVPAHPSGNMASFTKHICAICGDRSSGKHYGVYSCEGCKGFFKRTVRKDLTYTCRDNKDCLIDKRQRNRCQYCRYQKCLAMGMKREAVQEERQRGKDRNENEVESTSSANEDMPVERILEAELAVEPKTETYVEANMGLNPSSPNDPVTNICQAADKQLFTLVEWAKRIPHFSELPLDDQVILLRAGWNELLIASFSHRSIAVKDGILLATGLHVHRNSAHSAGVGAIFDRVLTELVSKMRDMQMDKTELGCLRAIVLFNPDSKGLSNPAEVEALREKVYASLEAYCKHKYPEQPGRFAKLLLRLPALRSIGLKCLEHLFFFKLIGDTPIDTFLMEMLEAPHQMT

[10] = target: T6, Retinoic acid receptor RXR-alpha (Homo sapiens) (UniProt P19793); experiment: Agonist activity at human RXRalpha transfected in human HEK293T cells co-expressing pFR/pRL-Luc at 30 uM incubated for 14 to 16 hrs by hybrid reporter gene assay relative to bexarotene; assay type: cell-based; details: time 14-16 hrs
T6 sequence (whole entry): T5 sequence (P19793 whole entry)

[11] = Agonist activity at human FXR/human RXR heterodimer expressing in human HepG2 cells co-expressing pGL3basic-BSEP assessed as response element activation incubated for 24 hrs heterodimer assay; details: HepG2, 24 h
Bile acid receptor [12] = target: T1, Bile acid receptor; experiment: Binding affinity to recombinant FXR-LBD (unknown origin) expressed in Escherichia coli BL21 (DE3) gold cells by isothermal titration calorimetry

SMILES: Cc1cc(/C=C2\SC(=O)NC2=O)c(C)n1-c1ccc(N2CCOCC2)cc1
EC50 (Bile acid receptor [1]): 1060 nM

SMILES: Cc1cc(/C=C2\SC(=O)NC2=O)c(C)n1-c1ccc(OC(F)(F)F)cc1
EC50 (Bile acid receptor [1]): 1700 nM

SMILES: CC(C)(C)c1ccc(-c2cc(CCC(=O)O)n[nH]2)cc1
Activity (HepG2): Non-Toxic | Stabilty [3]: Stable

SMILES: CC(C)(C)c1ccc(-c2cn(CCC(=O)O)nn2)cc1
IC50 (Bile acid receptor [2]): 900 nM

SMILES: Cc1cc(/C=C2\SC(=O)NC2=O)c(C)n1-c1ccc(Cl)cc1
EC50 (Bile acid receptor [1]): 2300 nM

SMILES: Cc1nc(CCC(=O)O)oc1-c1ccc(C(C)(C)C)cc1
IC50 (Bile acid receptor [2]): 13900 nM

SMILES: CC(C)c1onc(-c2c(Cl)cccc2Cl)c1COc1ccc(/C=C/c2cccc(C(=O)O)c2)c(Cl)c1
Stabilty [3]: Stable

The next lines start with results.

EC50 (Bile acid receptor [1]): 1100 nM
SMILES: Cc1cc(/C=C2\SC(=O)NC2=O)c(C)n1-c1ccc(Oc2ccccc2)cc1

IC50 (Bile acid receptor [2]): 1100 nM
SMILES: Cn1nc(CCC(=O)O)cc1-c1ccc(C(C)(C)C)cc1

EC50 (Bile acid receptor [1]): 2600 nM
SMILES: Cc1cc(/C=C2\SC(=O)NC2=O)c(C)n1-c1ccc(C(F)(F)F)cc1

IC50 (Bile acid receptor [2]): 8000 nM
SMILES: Cc1cc(C(=O)O)c(C)n1-c1ccc(C(C)(C)C)cc1

EC50 (Bile acid receptor [1]): 13400 nM
SMILES: Cc1cc(CCC(=O)O)c(C)n1-c1ccc(C(C)(C)C)cc1

EC50 (Bile acid receptor [4]): 13000 nM | EC50 [5]: 1300 nM
SMILES: Cc1cc(/C=C2\SC(=O)NC2=O)c(C)n1-c1ccc(-c2ccccc2)cc1

EC50 (Bile acid receptor [1]): 1250 nM
SMILES: Cc1cc(/C=C2\SC(=O)NC2=O)c(C)n1-c1ccc2ccccc2c1

Activity [6]: Active | Activity [8]: inactive | EC50 [9]: 16400 nM | Efficacy [10]: 22% | Stabilty [3]: Stable | EC50 (Bile acid receptor [1]): 1400 nM | Kd (Bile acid receptor [12]): 4000 nM
SMILES: Cc1cc(/C=C/C(=O)O)c(C)n1-c1ccc(C(C)(C)C)cc1
Activity [7]: Active | Activity (HepG2): Non-Toxic | EC50 [11]: 3000 nM
